Experimental data: ChEMBL document CHEMBL1275561, “In vitro activities of doripenem, a new broad-spectrum carbapenem, against recently collected clinical anaerobic isolates, with emphasis on the Bacteroides fragilis group” (2008)
≈ marks a conversion by molar mass, not a printed value.

Legend:
Assay type in all cases: functional
[1] = tested on: [Clostridium] innocuum; assay: Antimicrobial activity against Clostridium innocuum by agar dilution method
[2] = tested on: Bacteroides uniformis; assay: Antimicrobial activity against Bacteroides uniformis assessed as resistant isolates by agar dilution method
Method in brief: (§1)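 CLSI agar dilution on enriched brucella agar (5% lysed defibrinated sheep blood, 1 μg/ml vitamin K1), plates made on test day. Log-phase inocula adjusted to 0.5 McFarland; about 10^5 CFU/spot by Steers replicator. Incubated anaerobically at 37°C for 48 h. MIC was the lowest concentration giving a marked change in growth versus the drug-free control plate. Resistance rates used CLSI anaerobe breakpoints. Controls were B. fragilis ATCC 25285 and B. thetaiotaomicron ATCC 29741.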

[3] = tested on: Parvimonas micra; assay: Antimicrobial activity against Micromonas micros by agar dilution method
Method in brief: (§2)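 Gram-positive anaerobes were tested by CLSI agar dilution on brucella agar enriched with 5% lysed defibrinated sheep blood and 1 μg/ml vitamin K1. Inoculum was log-phase growth at 0.5 McFarland, about 10^5 CFU/spot by replicator. Incubation was anaerobic, 37°C, 48 h. MIC was the lowest concentration with a marked growth change versus the drug-free plate. Eubacterium lentum ATCC 43055 was the control, and tests were repeated if it fell outside the CLSI range.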

[4] = tested on: Cutibacterium acnes; assay: Antimicrobial activity against Propionibacterium acnes by agar dilution method
Method in brief: (§3)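 Log-phase isolates were adjusted to 0.5 McFarland, and about 10^5 CFU/spot was delivered by Steers replicator. Plates were incubated anaerobically at 37°C for 48 h. MIC was the lowest concentration giving a marked growth change versus the control plate. Eubacterium lentum ATCC 43055 was the QC strain, with repeats when out of range.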

[5] = tested on: Propionibacterium; assay: Antimicrobial activity against Propionibacterium sp. assessed as resistant isolates by agar dilution method
Method in brief: (§4)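 Agar dilution following CLSI on brucella agar with 5% lysed defibrinated sheep blood and 1 μg/ml vitamin K1, plates made on test day. Log-phase cells at 0.5 McFarland, about 10^5 CFU/spot by Steers replicator, 48 h anaerobic at 37°C. MIC read as the lowest concentration causing a marked growth change versus control. Resistance counted by CLSI anaerobe breakpoints. Eubacterium lentum ATCC 43055 served as control.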

[6] = tested on: Clostridioides difficile; assay: Antimicrobial activity against Clostridium difficile by agar dilution method
[7] = tested on: Bacteroides ovatus; assay: Antimicrobial activity against Bacteroides ovatus assessed as resistant isolates by agar dilution method; method in brief: as §1
[8] = tested on: Bacteroides ovatus; assay: Antimicrobial activity against Bacteroides ovatus by agar dilution method
Method in brief: (§5)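 CLSI agar dilution on enriched brucella agar (5% lysed defibrinated sheep blood, 1 μg/ml vitamin K1), with drug plates made on the test day. Log-phase cells were adjusted to 0.5 McFarland, and about 10^5 CFU/spot was delivered by Steers replicator. Plates were incubated anaerobically at 37°C for 48 h. MIC was the lowest concentration giving a marked growth change versus the control plate. Controls were B. fragilis ATCC 25285 and B. thetaiotaomicron ATCC 29741.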

[9] = tested on: Phocaeicola vulgatus; assay: Antimicrobial activity against Bacteroides vulgatus assessed as resistant isolates by agar dilution method; method in brief: as §1
[10] = tested on: Bacteroides fragilis; assay: Antimicrobial activity against Bacteroides fragilis assessed as resistant isolates by agar dilution method; method in brief: as §1
[11] = tested on: Peptoniphilus asaccharolyticus; assay: Antimicrobial activity against Peptoniphilus asaccharolyticus by agar dilution method; method in brief: as §2
[12] = tested on: Parabacteroides distasonis; assay: Antimicrobial activity against Bacteroides distasonis by agar dilution method; method in brief: as §5
[13] = tested on: Parabacteroides distasonis; assay: Antimicrobial activity against Bacteroides distasonis assessed as resistant isolates by agar dilution method; method in brief: as §1
[14] = tested on: Cutibacterium acnes; assay: Antimicrobial activity against Propionibacterium acnes assessed as resistant isolates by agar dilution method; method in brief: as §4
[15] = tested on: Finegoldia magna; assay: Antimicrobial activity against Finegoldia magna by agar dilution method; method in brief: as §2
[16] = tested on: Clostridium tertium; assay: Antimicrobial activity against Clostridium tertium by agar dilution method
[17] = tested on: Bacteroides caccae; assay: Antimicrobial activity against Bacteroides caccae by agar dilution method; method in brief: as §5
[18] = tested on: Finegoldia magna; assay: Antimicrobial activity against Finegoldia magna assessed as resistant isolates by agar dilution method; method in brief: as §4
[19] = tested on: Clostridium perfringens; assay: Antimicrobial activity against Clostridium perfringens by agar dilution method
[20] = tested on: Bacteroides thetaiotaomicron; assay: Antimicrobial activity against Bacteroides thetaiotaomicron assessed as resistant isolates by agar dilution method; method in brief: as §1
[21] = tested on: Bacteroides thetaiotaomicron; assay: Antimicrobial activity against Bacteroides thetaiotaomicron by agar dilution method; method in brief: as §5
[22] = tested on: Bacteroides fragilis; assay: Antimicrobial activity against Bacteroides fragilis by agar dilution method; method in brief: as §5
[23] = tested on: Bacteroides eggerthii; assay: Antimicrobial activity against Bacteroides eggerthii by agar dilution method; method in brief: as §5
[24] = tested on: Bacteroides caccae; assay: Antimicrobial activity against Bacteroides caccae assessed as resistant isolates by agar dilution method; method in brief: as §1
[25] = tested on: Clostridium paraputrificum; assay: Antimicrobial activity against Clostridium paraputrificum by agar dilution method
[26] = tested on: Anaerococcus prevotii; assay: Antimicrobial activity against Anaerococcus prevotii by agar dilution method; method in brief: as §2
[27] = tested on: Bacteroides eggerthii; assay: Antimicrobial activity against Bacteroides eggerthii assessed as resistant isolates by agar dilution method; method in brief: as §1
[28] = tested on: Bacteroides nordii; assay: Antimicrobial activity against Bacteroides nordii assessed as resistant isolates by agar dilution method; method in brief: as §1
[29] = tested on: Phocaeicola vulgatus; assay: Antimicrobial activity against Bacteroides vulgatus by agar dilution method; method in brief: as §5
[30] = tested on: Parabacteroides merdae; assay: Antimicrobial activity against Bacteroides merdae assessed as resistant isolates by agar dilution method; method in brief: as §1
[31] = tested on: Bacteroides nordii; assay: Antimicrobial activity against Bacteroides nordii by agar dilution method; method in brief: as §5
[32] = tested on: Bacteroides uniformis; assay: Antimicrobial activity against Bacteroides uniformis by agar dilution method; method in brief: as §5
[33] = tested on: Peptoniphilus asaccharolyticus; assay: Antimicrobial activity against Peptoniphilus asaccharolyticus assessed as resistant isolates by agar dilution method; settings: pooled result: one value given for 4 cell lines, strains, targets or settings; method in brief: as §4
[34] = tested on: Clostridium subterminale; assay: Antimicrobial activity against Clostridium subterminale by agar dilution method
[35] = tested on: Peptostreptococcus sp.; assay: Antimicrobial activity against Peptostreptococcus sp. by agar dilution method; method in brief: as §3
[36] = tested on: Propionibacterium; assay: Antimicrobial activity against Propionibacterium sp. by agar dilution method; method in brief: as §3
[37] = tested on: [Clostridium] innocuum; assay: Antimicrobial activity against Clostridium innocuum assessed as resistant isolates by agar dilution method; settings: pooled result: one value given for 4 cell lines, strains, targets or settings
[38] = tested on: Parabacteroides merdae; assay: Antimicrobial activity against Bacteroides merdae by agar dilution method; method in brief: as §5

C[C@@H](O)[C@H]1C(=O)N2C(C(=O)O)=C(S[C@@H]3CN[C@H](CNS(N)(=O)=O)C3)[C@H](C)[C@H]12 [DORIPENEM]
MIC50 [1]: 1 µg/mL (≈ 2.38 µM) | MIC90 [1]: 2 µg/mL (≈ 4.76 µM) | Activity [2]: 0% | MIC [3]: 0.06 µg/mL (≈ 0.143 µM) | MIC50 [3]: 0.06 µg/mL (≈ 0.143 µM) | MIC90 [3]: 0.5 µg/mL (≈ 1.19 µM) | MIC [4]: 0.06 µg/mL (≈ 0.143 µM) | MIC50 [4]: 0.06 µg/mL (≈ 0.143 µM) | MIC90 [4]: 0.06 µg/mL (≈ 0.143 µM) | Activity [5]: 0% | MIC [6]: 1 µg/mL (≈ 2.38 µM) | Activity [7]: 0% | MIC50 [8]: 0.5 µg/mL (≈ 1.19 µM) | MIC90 [8]: 2 µg/mL (≈ 4.76 µM) | Activity [9]: 0% | Activity [10]: 1.5% | MIC [11]: 0.06 µg/mL (≈ 0.143 µM) | MIC50 [11]: 0.06 µg/mL (≈ 0.143 µM) | MIC90 [11]: 0.5 µg/mL (≈ 1.19 µM) | MIC50 [12]: 0.5 µg/mL (≈ 1.19 µM) | MIC90 [12]: 2 µg/mL (≈ 4.76 µM) | Activity [13]: 0% | Activity [14]: 0% | MIC50 [15]: 0.125 µg/mL (≈ 0.297 µM) | MIC90 [15]: 0.125 µg/mL (≈ 0.297 µM) | MIC50 [16]: 1 µg/mL (≈ 2.38 µM) | MIC90 [16]: 2 µg/mL (≈ 4.76 µM) | MIC50 [17]: 0.5 µg/mL (≈ 1.19 µM) | MIC90 [17]: 2 µg/mL (≈ 4.76 µM) | Activity [18]: 0% | MIC [19]: 0.06 µg/mL (≈ 0.143 µM) | MIC50 [19]: 0.06 µg/mL (≈ 0.143 µM) | MIC90 [19]: 0.125 µg/mL (≈ 0.297 µM) | Activity [20]: 0% | MIC50 [21]: 0.5 µg/mL (≈ 1.19 µM) | MIC90 [21]: 1 µg/mL (≈ 2.38 µM) | MIC50 [22]: 0.5 µg/mL (≈ 1.19 µM) | MIC90 [22]: 1 µg/mL (≈ 2.38 µM) | MIC50 [23]: 0.5 µg/mL (≈ 1.19 µM) | MIC90 [23]: 1 µg/mL (≈ 2.38 µM) | Activity [24]: 0% | MIC50 [25]: 1 µg/mL (≈ 2.38 µM) | MIC90 [25]: 2 µg/mL (≈ 4.76 µM) | MIC [26]: 0.06 µg/mL (≈ 0.143 µM) | MIC50 [26]: 0.06 µg/mL (≈ 0.143 µM) | MIC90 [26]: 0.5 µg/mL (≈ 1.19 µM) | Activity [27]: 0% | Activity [28]: 0% | MIC50 [29]: 0.5 µg/mL (≈ 1.19 µM) | MIC90 [29]: 2 µg/mL (≈ 4.76 µM) | Activity [30]: 0% | MIC50 [31]: 0.5 µg/mL (≈ 1.19 µM) | MIC90 [31]: 1 µg/mL (≈ 2.38 µM) | MIC50 [32]: 0.5 µg/mL (≈ 1.19 µM) | MIC90 [32]: 1 µg/mL (≈ 2.38 µM) | Activity [33]: 0% | MIC50 [34]: 1 µg/mL (≈ 2.38 µM) | MIC90 [34]: 2 µg/mL (≈ 4.76 µM) | MIC [35]: 0.06 µg/mL (≈ 0.143 µM) | MIC50 [35]: 0.06 µg/mL (≈ 0.143 µM) | MIC90 [35]: 0.5 µg/mL (≈ 1.19 µM) | MIC [36]: 0.06 µg/mL (≈ 0.143 µM) | MIC50 [36]: 0.06 µg/mL (≈ 0.143 µM) | MIC90 [36]: 0.06 µg/mL (≈ 0.143 µM) | Activity [37]: 0% | MIC50 [38]: 0.5 µg/mL (≈ 1.19 µM) | MIC90 [38]: 1 µg/mL (≈ 2.38 µM)
